Assay outcomes as filed in PubChem.
Compounds with a hit are over-represented: about 2.4% of the library has one in this group of screens.
TDP2 inh = TDP2 (human) inhibition, absorbance primary screen | actives 0.34% (n = 370,000) | recombinant TDP2, T5PNP hydrolysis, p-nitrophenol absorbance 415 nm | O95551 | inhibition, % at 12.8 µM;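 active means inhibition above the mean of all tested compounds plus 3 SD, set per campaign, cut at about 25% in these data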
Target sequence (O95551 whole entry, looked up): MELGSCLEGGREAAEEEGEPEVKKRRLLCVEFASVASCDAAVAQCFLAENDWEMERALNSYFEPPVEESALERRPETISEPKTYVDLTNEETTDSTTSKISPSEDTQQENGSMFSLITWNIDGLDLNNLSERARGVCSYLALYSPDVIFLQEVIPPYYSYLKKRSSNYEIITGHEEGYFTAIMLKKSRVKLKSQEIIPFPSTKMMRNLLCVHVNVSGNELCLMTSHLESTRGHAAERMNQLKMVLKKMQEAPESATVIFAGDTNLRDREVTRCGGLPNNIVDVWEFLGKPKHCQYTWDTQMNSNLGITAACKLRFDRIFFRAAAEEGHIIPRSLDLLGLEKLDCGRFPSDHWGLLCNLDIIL
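Assay system: recombinant human TDP2 / Reagent: T5PNP substrate at 5 mM, a TopII-DNA adduct mimic / Measured by: epi absorbance from released p-nitrophenol / Evaluation: % inhibition relative to enzyme-containing and enzyme-free wells / Control set: enzyme-free and DMSO wells / Replicates: each compound tested once, singlicate / Schedule: enzyme reaction with compound for 2 h at 37 °C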
SIAE primary = inhibitors of human sialic acid acetylesterase SIAE; SIAE FP-Rh probe binding, fluorescence polarization; inhibition, % at 9.66 µM; actives 0.69% (n = 370,000); AID 1053197;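 active means inhibition above a cutoff: mean of compounds within the control limits plus 3 SD of those, cut at about 17% in these data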
TCR-CD3 inh = human TCR-CD3 binding inhibition; TAMRA-labeled TCR probe fluorescence, biochemical; actives 0.37% (n = 360,000); inhibition, % at 9.4 µM; in the data active means inhibition above about 19%;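 further: recombinant mutant TCR 2C K166C tagged with TAMRA read by polarization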
Apaf-1 inh = inhibitors of human Apaf-1 apoptosome | reconstituted apoptosome caspase-3 activity, DEVD-Rh110 fluorescence | AID 489030 | inhibition, % at 20 µM | actives 0.71% (n = 330,000) | O14727; active means inhibition of at least 40% at 20 µM
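Material: cell-free apoptosome with Apaf-1, procaspase-3 and caspase-9; Buffer or medium: Hepes pH 7.5 with detergent and BSA; Reagent: cytochrome c trigger plus (Z-DEVD)2-Rh110 caspase-3 substrate; Times: compound with Apaf-1, dATP, procaspase-3 30 min, then 50 min reaction, room temperature; Technique: Rh110 fluorescence intensity.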
GSTO1 inh = blocks human GSTO1 in RBBP9 counter-screen | inhibition, % at 5.96 µM | actives 1.1% (n = 300,000) | AID 1974 | P78417 | recombinant GSTO1, activity-based probe fluorescence polarization;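 active means inhibition above the campaign mean inhibition plus 3 SD, cut at about 35% in these data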
Target sequence (P78417 whole entry, looked up): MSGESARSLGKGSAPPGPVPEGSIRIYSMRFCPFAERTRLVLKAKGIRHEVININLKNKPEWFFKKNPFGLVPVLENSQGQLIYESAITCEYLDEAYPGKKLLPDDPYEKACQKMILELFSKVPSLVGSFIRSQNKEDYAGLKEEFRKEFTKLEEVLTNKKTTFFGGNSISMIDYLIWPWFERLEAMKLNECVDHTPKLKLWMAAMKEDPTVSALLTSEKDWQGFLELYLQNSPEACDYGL
PAD4 inh = blocks human protein arginine deiminase 4; actives 0.41% (n = 330,000); inhibition, % at 6.36 µM; recombinant PAD4, RCA probe fluorescence polarization;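 active means percent inhibition above a cutoff equal to the mean of all tested compounds plus 3 SD, cut at about 15% in these data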
SIAE confirm = human SIAE inhibition, confirmation | shares compounds with SIAE primary | inhibition, % at 9.66 µM | SIAE FP-Rh activity-based probe, fluorescence polarization | AID 1117263 | actives 13% (n = 2,300);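 active means mean inhibition of the replicates above the hit cutoff set in the primary screen, cut at about 17% in these data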;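 further: inhibitors lower polarization as more probe stays unbound to SIAE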
Large screens that a line does not name were inactive (follow-up assays come after a bar, where shown).

COc1cccc(OCCCCCN2CCOCC2)c1	none
CCOc1ccc(NC(=O)CCNC(=O)c2ccco2)cc1	none
Cn1c(=O)c2c(SCC(=O)Nc3ccccc3F)nc(-c3ccccc3F)nc2n(C)c1=O	SIAE primary 23 | SIAE confirm inactive
COCCN=C1N[C@@H](c2ccccc2)C(C(=O)OC)=C(C)N1Cc1ccccc1	none
COc1ccc(OC)c(/C=C2\S/C(=N/NC(=O)c3ccc4ccccc4c3)NC2=O)c1	SIAE primary 19 (no result: Apaf-1 inh) | SIAE confirm inactive
Oc1ccccc1C=NNC(=S)NN=Cc1ccccc1O	SIAE primary 42 (no result: Apaf-1 inh, GSTO1 inh, PAD4 inh) | SIAE confirm 52
CCC(=O)Nc1cc(C)c(NC(=O)CCc2ccccc2)cn1	none
Cc1c(/C=N/O)c2ccccn2c1C(=O)c1ccc(F)cc1	SIAE primary 17 | SIAE confirm inactive
CN(C)Cc1c(O)ccc2occ(C(=O)c3ccccc3)c12	none
C/C(=N\NC(=O)c1cc2ccccc2cc1O)c1cccs1	SIAE primary 28 | SIAE confirm inactive
CCC(=C(c1ccc(O)cc1)c1ccc(OCCN(C)C)cc1)c1ccccc1	none (no result: Apaf-1 inh, GSTO1 inh, PAD4 inh)
O=C(Nc1ccc(N2CCOCC2)c2nonc12)C1CCCC1	none
O=C(c1ccc(N2CCOCC2)nc1)N1CCOCC1	none
O=C(CSc1nnc(-c2ccc(F)cc2)o1)N1CCCC1	SIAE primary 21 | SIAE confirm inactive
CC(C)CC(=O)N1CCN(S(=O)(=O)c2ccc(Cl)cc2)CC1	none
COc1ccc(OC)c(Nc2nc(-c3cccs3)cs2)c1	SIAE primary 20 | SIAE confirm inactive
COc1ccccc1NCCC(=O)OCC(=O)NCc1ccco1	SIAE primary 27 | SIAE confirm inactive
Cn1cc(C(=O)c2ccc(Cl)cc2Cl)cc1C(=O)N/N=C(\N)COc1ccc(Cl)cc1Cl	none
Cc1cc2oc(C(=O)N3CCN(CCc4ccccn4)CC3)c(C)c2cc1C	SIAE primary 24 | SIAE confirm inactive
O=C1CSC(c2cn(-c3ccccc3)nc2-c2cc3ccccc3oc2=O)N1Cc1cccnc1 (stereo not given)	none
O=C1NC(=Nc2ccc3ccccc3c2)S/C1=C/c1ccco1	SIAE primary 32 | SIAE confirm inactive
CCOC(=O)C1Nc2ccc(Br)cc2C2C=CCC12 (stereo not given)	SIAE primary 20 | SIAE confirm inactive
O=C1CCC(C(=O)Nc2cccc(S(=O)(=O)Nc3ccccc3F)c2)=NN1	SIAE primary 24 (no result: GSTO1 inh) | SIAE confirm inactive
CC(C)CNC(=O)C1Nc2ccc(C(F)(F)F)cc2C2C=CCC12 (stereo not given)	none
COc1cccc(C2SCC(=O)N2c2ccc(C)cc2)c1OC (stereo not given)	none
O=C(N/N=C/c1c[nH]c2ccccc12)c1cc(Cl)ccc1O	SIAE primary 18 | SIAE confirm inactive
CCC(NC(=O)c1ccccc1NC(=O)c1ccco1)C(=O)NNC(=O)c1ccc(OC)cc1 (stereo not given)	none
COc1ccc(C(=O)Nc2cc(OC)c(NC(=O)Nc3ccccc3)cc2OC)cc1	SIAE primary 23 (no result: Apaf-1 inh, GSTO1 inh, PAD4 inh) | SIAE confirm inactive
C=C1N(C)c2cc([N+](=O)[O-])c(N)cc2C1(C)C	SIAE primary 18, GSTO1 inh 36 | SIAE confirm inactive
O=C(O)Cn1c(CCS(=O)(=O)c2ccc(Br)cc2)nc2ccccc21	SIAE primary 29 | SIAE confirm inactive
CSCC[C@H](NC(=O)[C@@H]1Cc2ccccc2CN1)C(=O)Nc1ccc2c(c1)OCO2	SIAE primary 18 | SIAE confirm inactive
O=C(CCc1ccccc1)Nc1cccc(S(=O)(=O)N2CCOCC2)c1	SIAE primary 25 (no result: GSTO1 inh) | SIAE confirm inactive
CC(=O)c1c(C)[nH]c(C(=O)NCc2ccc(F)cc2)c1C	none
N#CCCN(C(=O)CSc1n[nH]c(=O)[nH]c1=O)c1ccccc1	none (no result: GSTO1 inh)
CC(=O)N1CCC2(CC1)C/C(=N\NC(=S)Nc1ccc(C)cc1)c1cc(O)ccc1O2	SIAE primary 26 | SIAE confirm inactive
COc1ccc(-n2nc3cc(C)c(N)c(Br)c3n2)cc1	none
CCOCCCNc1ncnc2c1[nH]c1ccccc12	none
COC(=O)CC1=NN(c2ccc(OC)cc2)C(=O)/C1=C\c1ccc(Cl)cc1	SIAE primary 17 | SIAE confirm inactive
CCCn1nc([N+](=O)[O-])c(C(C#N)c2nc3ccccc3o2)c(Cl)c1=O (stereo not given)	SIAE primary 22 | SIAE confirm inactive
Oc1ccc(/C=N/Nc2ccc3ccccc3c2)c(O)c1	SIAE primary 21 | SIAE confirm inactive
COC(=O)C1=CN(Cc2cccs2)C=C(C(=O)OC)C1c1cccc(OC)c1OC	none
O=C(COC(=O)[C@H](Cc1ccccc1)NC(=O)c1cccs1)NC1CCCCC1	none
COc1ccc(NC(=O)C[C@H]2C(=O)N(c3ccc(OC)cc3)C[C@@H]2c2ccc(Br)cc2)cc1	none (no result: Apaf-1 inh, GSTO1 inh, PAD4 inh)
C[C@H](c1ccccc1)N1C[C@@H](COCc2ccccc2)Oc2cc(N3CC[C@@H](O)C3)ccc2S1(=O)=O	none (no result: Apaf-1 inh, GSTO1 inh, PAD4 inh)
O=C(CNC(=O)c1ccc(Br)o1)NNC(=O)c1cccc(Cl)c1	none
Cc1cccc(C(=O)NCC(=O)NCC(c2ccco2)N2CCCCC2)c1 (stereo not given)	SIAE primary 18 | SIAE confirm inactive
N#Cc1ccccc1NCC(=O)N1CCN(S(=O)(=O)c2ccccc2)CC1	SIAE primary 17 (no result: GSTO1 inh) | SIAE confirm inactive
C#CCn1cc(/C=N/Nc2nc3ccccc3[nH]2)c2ccccc21	SIAE primary 55 | SIAE confirm 61
CCOC(=O)c1c(OCC)[nH]c2c1cc(O)c1ccccc12	SIAE primary 28 | SIAE confirm inactive
CCOc1ccc2[nH]c3c(NCCc4ccc(OC)c(OC)c4)ncnc3c2c1	SIAE primary 19 | SIAE confirm inactive
CC(=O)NNC(=O)CCn1c2c(c3ccccc31)CCCC2	SIAE primary 20 | SIAE confirm inactive
O=C(O)CSc1nnc(C2CC2)n1-c1ccccc1	none
O=C(O)CSc1nnc(Nc2ccccc2)n1-c1ccccc1	SIAE primary 18 | SIAE confirm inactive
COC(=O)[C@]12C[C@H](CC(=O)NCC3CCCCC3)C(=O)N(CCC3=CCCCC3)C1=C[C@H](C(C)C)O[C@@H]2C1CC1	none (no result: TCR-CD3 inh, Apaf-1 inh, GSTO1 inh, PAD4 inh)
C=CCN1C(=O)C(=O)N(CC(=O)c2ccc3c(c2)CCCC3)C1=O	none (no result: GSTO1 inh)
O=C(O)c1cccc([N+](=O)[O-])c1C(=O)Nc1ccc2ccccc2c1	SIAE primary 21 | SIAE confirm inactive
COc1cc(NC(=O)[C@H]2O[C@@H](n3ccc(N)nc3=O)[C@H](O)[C@@H]2O)cc(OC)c1OC	SIAE primary 26 (no result: Apaf-1 inh, GSTO1 inh, PAD4 inh) | SIAE confirm 20
CC(=O)Nc1c(NC(C)(C)C)c2ccccc2oc1=O	SIAE primary 21 | SIAE confirm inactive
